Common to all, as to type: functional, cell-based
The subject of one assay is HCT-116. Kind of assay: Antiproliferative activity against human HCT-116 cells assessed as inhibition of cell growth after 48 hrs by MTT assay. The following applies: HCT-116, 48 h. Put shortly:
(§1)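 Cells grown in RPMI-1640 with 10% heat-inactivated FBS at 37 °C, 5% CO2, seeded at 8×10^3/well, treated 48 h with compound at 20, 200, 400, 1000 μM or DMSO vehicle. MTT (5 mg/mL solution) added for 4 h at 37 °C; absorbance read at 570 nm. IC50 from three independent experiments, mean ± SD.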
For orientation: Tetrazolium assays rely on reduction of a dye to a coloured formazan, in cell work by metabolically active cells.

Another assay has as its system B16. The experiment in a line: Antimigratory activity against mouse B16 cells assessed as inhibition of cell migration at 6.25 to 25 uM measured after 24 hrs by scratch wound healing assay. The following applies: dose 6.25-25 µM. In outline:
(§2)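 Near-confluent monolayers (1.5×10^5 cells per well, RPMI-1640 + 10% FBS) scratched with a pipette tip, washed twice with serum-free RPMI-1640, then exposed to compound in fresh FBS-containing medium (DMSO solvent control) for 24 h. Wounds photographed by inverted microscopy; migration expressed as wound width at 24 h / wound width at 0 h (%). Triplicate.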

The subject of a further assay is B16-F10. The experiment in a line: Antimigratory activity against mouse B16-F10 cells assessed as inhibition of cell migration at 6.25 to 25 uM measured after 24 hrs by scratch wound healing assay. Conditions: dose 6.25-25 µM. In outline: as §2
A further assay deals with K562. Kind of assay: Antiproliferative activity against human K562 cells assessed as inhibition of cell growth after 48 hrs by MTT assay. The following applies: K562, 48 h. Put shortly: as §1

The structures appear in SMILES notation. Calls of active or inactive are those of the source. No cut-off for these calls is given here.

Broadly, the IC50 is the concentration that inhibits the measured activity by half. As to `CCCCCCCCCCCCC/C=C/[C@@H](O)[C@@H](N)CO[C@@H]1O[C@H](CO)[C@@H](O[C@@H]2O[C@H](CO[C@]3(C(=O)O)C[C@H](O)[C@@H](NC(C)=O)[C@H]([C@H](O)[C@H](O)CO)O3)[C@H](O)[C@H](O)[C@H]2O)[C@H](O)[C@H]1O`, the figures for the IC50 in the assay on HCT-116 and in the assay on K562 were 150 µM and 149 µM, respectively. Further, the inhibition entry in the assay on B16 and with B16-F10 was “Active” throughout.
In the case of `CCCCCCCCCCCCC/C=C/[C@@H](O)[C@H](CO[C@@H]1O[C@H](CO)[C@@H](O[C@@H]2O[C@H](CO[C@]3(C(=O)O)C[C@H](O)[C@@H](NC(C)=O)[C@H]([C@H](O)[C@H](O)CO)O3)[C@H](O)[C@H](O)[C@H]2O)[C@H](O)[C@H]1O)NC(=O)CCCCCCCCCCCCCCCCC`, the IC50 in the assay with HCT-116 and with K562 was 201 µM throughout. The inhibition entry in the assay with B16 and with B16-F10 was “Active” each time.

The values above are taken from ChEMBL document CHEMBL4680178, “Design, synthesis and biological evaluation of new ganglioside GM3 analogues as potential agents for cancer therapy” (Eur J Med Chem, 2020).
